ChEMBL document CHEMBL3414570, “Small molecule binding sites on the Ras:SOS complex can be exploited for inhibition of Ras activation” (J Med Chem, 2015)
Calls of active or inactive are those of the source. The calls are words filed in the database; no cut-off is given here.

Legend:
[1] = Binding affinity to 6His-TEV-SH-HRas(1 to 166) (unknown origin)/6His-TEV-SH-SOS (unknown origin) complex by nuclear magnetic resonance analysis; parameters: species or system Homo sapiens
Homo sapiens [2] = species on record: Homo sapiens; assay: Inhibition of SOS (unknown origin) at 200 uM incubated for 2.5 hrs followed by KRas-GDP addition measured after 4 hrs by HTRF method
Procedure, shortened: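 SOS preincubated with compound (200 μM final during preincubation) 2.5 h ambient; streptavidin-europium then biotin-KRas-GDP added, 4 h. GST-Raf/anti-GST-XL665 plus GTPγS started exchange; final 3 nM KRas, 1 µM SOS, 1 μM GTPγS. HTRF read at 60 min; inhibition relative to DMSO (0%) and no-KRas (100%) controls.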

[3] = tested on: GTPase KRas (Homo sapiens), P01116 [G12C]; assay: Time dependent inhibition of KRas G12C mutant (unknown origin) assessed as SOS-mediated MANT-dGDP displacement at 200 uM by microplate reader analysis
Procedure, shortened: (§1)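 KRas (WT, G12V or G12C) preequilibrated 4 h with SOS and MANT-dGDP in HEPES/NaCl/MgCl2/Tween-20 buffer; added to compound (200 μM final). Fluorescence read kinetically (ex 350/em 450 nm) to 85 min; each well referenced to time zero and to DMSO controls.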

[4] = target: GTPase KRas (Homo sapiens) (UniProt P01116); assay: Time dependent inhibition of wild-type KRas (unknown origin) assessed as SOS-mediated MANT-dGDP displacement at 200 uM by microplate reader analysis; procedure, shortened: as §1
[5] = tested on: GTPase KRas (Homo sapiens), P01116 [G12V]; assay: Time dependent inhibition of KRas G12V mutant (unknown origin) assessed as SOS-mediated MANT-dGDP displacement at 200 uM by microplate reader analysis; procedure, shortened: as §1
[6] = target: GTPase KRas (Homo sapiens) (UniProt P01116); assay: Inhibition of biotinylated KRas-GDP (unknown origin) at 200 uM incubated for 2.5 hrs followed by SOS addition measured after 4 hrs by HTRF method
Procedure, shortened: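 Biotin-KRas-GDP preincubated with compound (200 μM final during preincubation) 2.5 h ambient; streptavidin-europium then SOS added, 4 h equilibration. GST-Raf/anti-GST-XL665 premix plus GTPγS added to start exchange; final 3 nM KRas, 1 µM SOS, 1 μM GTPγS, 10 nM GST-Raf. HTRF read at 60 min (665/615 nm); inhibition relative to DMSO (0%) and no-KRas (100%) controls.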

Homo sapiens [7] = species on record: Homo sapiens; assay: Inhibition of Kras:GDP:SOS complex (unknown origin) at 200 uM after 2.5 hrs by HTRF method
Procedure, shortened: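 Biotin-KRas-GDP plus SOS preincubated with compound (200 μM final during preincubation) 2.5 h ambient; streptavidin-europium in DTT-containing buffer added, 4 h. GST-Raf/anti-GST-XL665 plus GTPγS then added; final 3 nM KRas, 1 µM SOS, 1 μM GTPγS. HTRF read at 60 min; inhibition relative to DMSO (0%) and no-KRas (100%) controls.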

Sequence of GTPase KRas (Homo sapiens) (P01116 whole entry, looked up): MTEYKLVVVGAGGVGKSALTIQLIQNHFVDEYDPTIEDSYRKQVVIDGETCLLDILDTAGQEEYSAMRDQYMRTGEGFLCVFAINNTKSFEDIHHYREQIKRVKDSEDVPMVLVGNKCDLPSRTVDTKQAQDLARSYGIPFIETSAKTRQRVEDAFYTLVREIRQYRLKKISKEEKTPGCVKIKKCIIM
Sequence of GTPase KRas (Homo sapiens), P01116 [G12C] (P01116 whole entry G12C): as the sequence (P01116 whole entry, looked up) above, with G12C counted along it
Sequence of GTPase KRas (Homo sapiens), P01116 [G12V] (P01116 whole entry G12V): as the sequence (P01116 whole entry, looked up) above, with G12V counted along it

Kd [1] [mM] | inhibition (Homo sapiens [2]) | inhibition (Homo sapiens [7]) | Structure (SMILES) | also measured
6 | – | – | Brc1ccc2cc[nH]c2c1 | –
– | inactive | inactive | CCN1C(=O)C=C(c2cccc(C(N)=O)c2)C1=O | inhibition [3]: Active; inhibition [4]: Active; inhibition [5]: Active; inhibition [6]: inactive
1.6 | – | – | CSc1nc(-c2c(C)cccc2C)nc(N2CCNCC2)n1 | –
6 | – | – | Nc1ccc(S(=O)(=O)NC(=O)C2CC2)cc1 | –
3 | – | – | Nc1ccc(S(=O)(=O)N2CCCCC2=O)cc1 | –
– | inactive | 40% | O=C1C=CC(=O)N1C1CCS(=O)(=O)C1 (stereo not drawn) | –
– | inactive | inactive | CCN1C(=O)C=C(c2cc(C#N)cc(C(=O)O)c2)C1=O | inhibition [6]: inactive
1.7 | – | – | OC1(c2ccc(Br)cc2)CCNCC1 | –
– | inactive | 40% | CCN1C(=O)C=C(c2cc(Cl)cc(C(N)=O)c2)C1=O | –
– | inactive | inactive | CCN1C(=O)C=C(c2cccc(CN)c2)C1=O | inhibition [6]: inactive
1.3 | – | – | Brc1ccc(CN2CCCC2)cc1 | –
6 | – | – | COc1ccc(S(=O)(=O)Nc2nccs2)cc1 | –
